# Experimental data from different studies.
# Protocols differ between the studies behind these lines.
# Organism: Acinetobacter baumannii
# Observed: microbial growth
Structure (SMILES),method,strain,time,setting,MIC
O=C(CCCCCC[P+](c1ccccc1)(c1ccccc1)c1ccccc1)Nc1cc(O)c(O)c(O)c1.[Br-],broth dilution,ATCC19606,18 h,,> 32 mg/L
O=C(O)c1ccc(-n2cc(/C=N/Nc3ccc(Br)cc3)c(-c3cccc(F)c3)n2)cc1,,ATCCBAA1605,,,6.25 mg/L
CCCNc1nc(F)c2c(c1O)C(=O)C1=C(O)[C@]3(O)C(=O)C(C(N)=O)=C(O)[C@@H](N(C)C)[C@@H]3C[C@@H]1C2.Cl.Cl,broth dilution,ATCC19606,,,0.125 mg/L
O=C(Cc1cc(O)c(O)c(O)c1)NCCCCCCCC[P+](c1ccccc1)(c1ccccc1)c1ccccc1.[Br-],broth dilution,ATCC19606,18 h,,> 32 mg/L
CCCCCCC/C=C/C(=O)N1C(=O)/C(=C(/C)O)C(=O)C1CO (stereo not drawn),,ATCC19606,,,> 200 mg/L
NC1CCCCc2c1[nH]c1cc(Cl)c(Cl)cc21 (stereo not drawn),broth dilution,ATCC19606,,,8 mg/L
C[C@@H](O)[C@H]1C(=O)N2C(C(=O)O)=C(S[C@@H]3CN[C@H](C(=O)N(C)C)C3)[C@H](C)[C@H]12,broth dilution,ATCC19606,,,0.5 mg/L
CN(C)c1cc(CNCC(C)(C)C)c(O)c2c1C[C@H]1C[C@H]3[C@H](N(C)C)C(O)=C(C(N)=O)C(=O)[C@@]3(O)C(O)=C1C2=O,broth dilution,ATCC19606,,,1 mg/L
CN(C)[C@@H]1C(O)=C(C(N)=O)C(=O)[C@@]2(O)C(O)=C3C(=O)c4c(cc5ccc(-c6cccnc6)cc5c4O)C[C@H]3C[C@@H]12,broth dilution,ATCC19606,,,32 mg/L
O=C(Nc1ccc([N+](=O)[O-])cc1F)c1ccccc1O,broth dilution,BAA1605,,,> 64 mg/L
CC(NCCCCOc1ccc(Cl)c(Cl)c1)c1cc2cc(Br)ccc2[nH]1 (stereo not drawn),broth dilution,ATCC19606,,,32 mg/L
O=C(CCCCCC[P+](c1ccccc1)(c1ccccc1)c1ccccc1)Nc1ccc(O)c(O)c1.[Br-],broth dilution,ATCC19606,18 h,,> 32 mg/L
CN(C)[C@@H]1C(O)=C(C(N)=O)C(=O)[C@@]2(O)C(O)=C3C(=O)c4c(c(F)c5ccc(CNC6CC6)cc5c4O)C[C@H]3C[C@@H]12,broth dilution,ATCC19606,,,1 mg/L
O=C(O)c1ccc(-n2cc(/C=N/Nc3ccccc3F)c(-c3ccc4ccccc4c3)n2)cc1,,ATCCBAA1605,,,25 mg/L
CN(C)c1ccc(-c2ccc3cc4c(c(O)c3c2)C(=O)C2=C(O)[C@]3(O)C(=O)C(C(N)=O)=C(O)[C@@H](N(C)C)[C@@H]3C[C@@H]2C4)cc1,broth dilution,ATCC19606,,,32 mg/L
NC[C@H]1O[C@H](O[C@H]2[C@H](O)[C@@H](O[C@H]3O[C@H](CO)[C@@H](O)[C@H](N)[C@H]3O)[C@H](N)C[C@@H]2N)[C@H](N)C[C@@H]1O,,,,,1 mg/L
C/C(=C\c1ccc(O)cc1)C(=O)Nc1ccc(C(=O)N[C@@H](CC(N)=O)C(=O)Nc2ccc(C(=O)Nc3ccc(C(=O)Nc4ccc(C(=O)O)cc4)c(O)c3OC(C)C)cc2)cc1,,DSM30008,,,0.25 mg/L
C/C(O)=C1\C(=O)C(CC(C)C)N(C(=O)CCCCCc2ccccc2)C1=O (stereo not drawn),,ATCC19606,,,> 200 mg/L
CO[C@H]1/C=C/O[C@@]2(C)Oc3c(C)c(O)c4c(O)c(c(/C=N/N5CCN(C)CC5)c(O)c4c3C2=O)NC(=O)/C(C)=C\C=C\[C@H](C)[C@H](O)[C@@H](C)[C@@H](O)[C@@H](C)[C@H](OC(C)=O)[C@@H]1C,,NCTC13301,,,4 mg/L
CCCCCCC/C=C/C(=O)N1C(=O)/C(=C(\O)c2ccc(O)cc2)C(=O)C1CC(C)C (stereo not drawn),,ATCC19606,,,> 200 mg/L
C[C@H]1COc2c(N3CCN(C)CC3)c(F)cc3c(=O)c(C(=O)O)cn1c23,broth dilution,,,,3.3 µM
CN(C)c1ccc(O)c2c1C[C@H]1C[C@H]3[C@H](N(C)C)C(O)=C(C(N)=O)C(=O)[C@@]3(O)C(O)=C1C2=O,broth dilution,ATCC19606,,,≤ 0.125 mg/L
N=C(N)c1ccc(OCc2cc(COc3ccc(C(=N)N)cc3)cc(-c3ccccc3)c2)cc1,broth dilution,ATCC17978,,,> 200 mg/L
C[C@@H](O)[C@H]1C(=O)N2C(C(=O)O)=C(S[C@@H]3CN[C@H](C(=O)N(C)C)C3)[C@H](C)[C@H]12,,,,clinical isolate,128 mg/L
CN(C)[C@@H]1C(O)=C(C(N)=O)C(=O)[C@@]2(O)C(O)=C3C(=O)c4c(O)cncc4C[C@H]3C[C@@H]12.Cl.Cl,broth dilution,ATCC19606,,,2 mg/L
N=C(N)c1ccc(OCc2ccc(-c3ccccc3)cc2COc2ccc(C(=N)N)cc2)cc1,broth dilution,ATCC17978,,,> 200 mg/L
CCCCCCC/C=C/C(=O)N1C(=O)/C(=C(\O)c2ccc(F)cc2)C(=O)C1CC(C)C (stereo not drawn),,ATCC19606,,,> 200 mg/L
NC[C@@H]1O[C@H](O[C@H]2[C@@H](O)[C@H](O[C@@H]3[C@@H](O)[C@H](N)C[C@H](N)[C@H]3O[C@H]3O[C@H](CO)[C@@H](O)[C@H](O)[C@H]3N)O[C@@H]2CO)[C@H](N)[C@@H](O)[C@@H]1O,,,,,2 to 4 mg/L
CC[C@H]1OC(=O)[C@H](C)[C@@H](O[C@H]2C[C@@](C)(OC)[C@@H](O)[C@H](C)O2)[C@H](C)[C@@H](O[C@@H]2O[C@H](C)C[C@H](N(C)C)[C@H]2O)[C@](C)(O)C[C@@H](C)C(=O)[C@H](C)[C@@H](O)[C@]1(C)O,,ATCC19606,,,50 mg/L
CN(C)CC(C)(C)CNc1nc(F)c2c(c1O)C(=O)C1=C(O)[C@]3(O)C(=O)C(C(N)=O)=C(O)[C@@H](N(C)C)[C@@H]3C[C@@H]1C2.Cl,broth dilution,ATCC19606,,,4 mg/L
